According to the RNAGym collection of RNA variant scans (doi:10.1126/science.aae0568):
This sample holds only a part of the variants without activity.

B1: tRNA (parent)
chain: GUUCCGUUGGCGUAAUGGUAACGCGUCUCCCUCCUAAGGAGAAGACUGCGGGUUCGAGUCCCGUACGGAACG

Variants of: B1
Assay: yeast fitness relative to wild type (ratio to wild type); higher = fitter; tRNA-Arg(CCU), competitive growth, 37 C, YPD
In short: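 Gene amplicons from the start population and from each of six end populations were read by 100-nucleotide paired-end sequencing. Those end populations came from pooled Saccharomyces cerevisiae strains carrying tRNA-Arg(CCU) gene variants at the native locus, competed in YPD at 37°C for 24 hours. Fitness relative to wild type was worked out from changes in genotype frequencies. Genotypes needed ≥ 100 starting reads, and estimates < 0.5 were set to 0.5.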
Work on GUUCCGUUGGCGUAAUGGUAACGCGUAUCCCUCCUAAGGAGACGACUGCGGGUCCGAGUCCCGUACGGAACG [C27A A43C U54C] yielded a yeast fitness of 0.624.
Work on GUUCCGUUGGCGUAAUGGUAACGCGUCUCCCUCAUAAAGAGAAGACUGCGGGUUCGAGUCCCGUACGGAACG [C34A G38A] yielded a yeast fitness of 0.699.
With GUUCGGUUGGCGUAAUGGUAACGCGUCUCCCUCCUAUGGAGAAGACUGCGGGUUGGAGUCGCGUAGGGAACG [C5G A37U C55G C61G C66G] the yeast fitness was 0.623.
Work on GUUCCGAUGGCGUAAUGGUAACGCGUCUCCCGACUAAGGAGAAGACUGCGGGUUCGAGUCCGGUAUGGAACG [U7A U32G C33A C62G C66U] yielded a yeast fitness of at most 0.5.
In the case of GUUCCGUUGGCGUAAUGGUAACGCGUCUCCCUCCUAGGGAGAAGACUGCGCGUUCGAGUCCCGUACGGAACG [A37G G51C], the yeast fitness is reported as 0.601.
With GUUCCGUUGGGGUAAUGGUAACCCGUCUCCCUCCUAGGGAGAAGACUGCGGGUUCGCGUCCCGUACGGAACG [C11G G23C A37G A57C] the yeast fitness was 0.979.
Work on GUUCCGUUGGCGUAAAGGUUACGGGUCUCCCUGCUAAGGAGAAGACUGCGGGUUCGAGUCCCGUACGGAACG [U16A A20U C24G C33G] yielded a yeast fitness of at most 0.5.
In the case of GUUCCGUUGGUGUAAUGGAAACGCGUCUCCCUCCUAAGGAGAUGACUGCGGGUUCGAGACCCAUACGGAACG [C11U U19A A43U U59A G63A], the yeast fitness is reported as at most 0.5.
With GUUCCGUUGGCGUAGUGGUAACGCGUCUCCCUCCUCAGGAGAAGACUGCGGGUUCGAGUCCCGUACGGAACG [A15G A36C] the yeast fitness was 0.515.
Variant GUUCCGUUGGCGAACUGGUAACGCGUCUCCCUCCUAAGGAGAAGACUGCGGGUGCGAGUCCCGUAGCGAACG [U13A A15C U54G C66G G67C] has a yeast fitness of at most 0.5.
For GUUACGUUGGCGUAAUGGUAACGCGUCUACCUCCUAAGGAGAAGACUGCGGGUUCGAGUCCCGUACGGAACG [C4A C29A], the yeast fitness was 0.637.
Variant GUUCCGUUGGCGUAAUGGUAACGCGUCGCCCUCCUAAGGAGAAGACUGCGGGUUCGACUCCCGUACGGAACG [U28G G58C] has a yeast fitness of 0.771.
Variant GUUCCGUUGGCGUAAUGGUAAUGCGUCUCCCUCCUAAGGAGAAGACUGCGGGUAUGAGUCCCGUACGGAACG [C22U U54A C55U] has a yeast fitness of 0.776.
With GUUUCGUUGGCGUAAUGGUAACGCGUCUCCCUCCUAAGGGGAUGACUGCGGGUUGGAGUCCCGUACGGAACG [C4U A40G A43U C55G] the yeast fitness was 0.584.
For GUUCCGUUGGCGUAAUGGUAACGCGUCUCCGUCCUAAGGAGAAGAGUGCGGGUUCGACUCCCGUACGGAACG [C31G C46G G58C], the yeast fitness was 0.928.
With GUUCCGUUGGCGUAAUGGUAACGCGUCUCCCUACCAAGGAGAAGAUUGUGGCUUCGAGUCUCGUAUGGAACG [C33A U35C C46U C49U G52C C61U C66U] the yeast fitness was at most 0.5.
With GUACCGUUGGCGUAAUGGUAACGCGUCUCCCUCCUAAGGGGGAGACUGCGGGUUCGCGUCCCGUAUGGAACG [U3A A40G A42G A57C C66U] the yeast fitness was at most 0.5.
GUUCCGUUGGCGGAAUGGUAAUGCGUCUCCCUCCUAAGGAGAAGACUGCGGGUUCGAGUCCCAUACGGAACG [U13G C22U G63A] showed a yeast fitness of 0.707.
GUUCCGUUGGCGUAGUGGUCACGCGUCUCCCUCCUAAGGAGAAGACUGCGGGUUCGAGUCCGGUACGGAACG [A15G A20C C62G] gave a yeast fitness of 0.731.
Work on GUUCUGUUGGCGUAAUGGUAACGCGUCUCCCUUCUAAGGAGAAGGCUGCGGGUUCGAGUCUCGUACGGAACG [C5U C33U A45G C61U] yielded a yeast fitness of at most 0.5.
For GUUCCGUUGGCGUAAUGGCUACGCGUCUCCCUCCUAAGGAGAAGACUGCGGGUUAGAGUCCCGUACGGAACG [U19C A20U C55A], the yeast fitness was at most 0.5.
With GAACCGUUGGCGUAAUGGUAACGGGUCUCCCUCCUAAGGAGAAGACUGCGGCUUCGAGUCCCGUACGGAACG [U2A U3A C24G G52C] the yeast fitness was at most 0.5.
Work on GUUCCAUUGGCGUAAUGGUAAUGCGUCUCCCUCCUAAGGAGAAGACUGCGGGGUCGAGUCCCGUACGGAACG [G6A C22U U53G] yielded a yeast fitness of 0.653.
Work on GUUCCGUUGGCGUAAUGGUAACGCGUCUCCCUCCUAAGGAGGAGACUGCGGGUUCGUGUCCCGUACCGAACG [A42G A57U G67C] yielded a yeast fitness of at most 0.5.
Variant GUUCCGUCGGCGUGAUGGUAACGCGUCUCCCUCCUAAGGAGAAGACUGCGGGUUCCAGUCCCGUACGGAACG [U8C A14G G56C] has a yeast fitness of at most 0.5.
Work on GUUCCCUUGGCGUAAUGGUAACGCGUCUCCCUCCUAGGGAGAAGACUGCGGGUUCGAGUUCCGUGCGGAACG [G6C A37G C60U A65G] yielded a yeast fitness of at most 0.5.
With GUUCCGUUGGCGUAAUGGUAACGCGUCUCCCUCCUAUGGAGAAGACUGUGGGUUCGAAUCCCGUACGGAACG [A37U C49U G58A] the yeast fitness was 0.57.
Variant GUUGCGUUCGCGUAAUGGUAACGCGUCUCCCUCCUAAGGAAAAGACUGCGGGUUCGAGUCCCGUACGGAACG [C4G G9C G41A] has a yeast fitness of at most 0.5.
Variant GUUUCGUUGGCGUAAUGGCAACGCGUCUCCCUCCUGAGAAGAAGACUGCGGGUUCGAGUCCCGUACAGAACG [C4U U19C A36G G39A G67A] has a yeast fitness of at most 0.5.
GUUCCGUAGGCGUAAUGGUAACGAGUCUCCCUCCUAAGGAGAAGACUGCGGGUUCGAGUCCCGUACGGAUCG [U8A C24A A70U] gave a yeast fitness of at most 0.5.
For GUUCCGUUGGCGUAAUGGUAACGCGUCUCCCUCCGAAGGAGAAGACUCCGGGUUCGAGUCCCGUAUGGAACG [U35G G48C C66U], the yeast fitness was at most 0.5.
GUUCCGUUGGCGUAAUCGUAACGGGUCACUCUCCUAAGGAGAAGACUGCGGGUUCGAGUCCCGUUCGGAACG [G17C C24G U28A C30U A65U] gave a yeast fitness of at most 0.5.
In the case of GUUCCGUUGGCGUAAUGGUAAAGCGUCUCCCUCCUAAGGCGAAGACUGCCGGUUCGAGUCCCGUACCGAACG [C22A A40C G50C G67C], the yeast fitness is reported as at most 0.5.
In the case of GUUCCGUUCGCGUAAUGGUAACGCGUUUCCCUCCUGAGGAGUAGACUGCGGGUUCGAGUCCCGUACGGAACG [G9C C27U A36G A42U], the yeast fitness is reported as 0.76.
Work on GUUCAGUUGGCGUAAUGGUAACGCCUCUCCCUCCUAAGGAGAAGACUGCGGGUUCCAGUCCCGUACGGAACG [C5A G25C G56C] yielded a yeast fitness of at most 0.5.
Variant GUUCCGUUGGCGUACUGGUAACGCGUCUCCCUCCCAAGGAGAAGAGUGCGGGUUCGAGUCCCGUACGGAACG [A15C U35C C46G] has a yeast fitness of 0.67.
GUACCGCUGGCGUAAUGGUAACGCGUCUCCCUCCUAAGGAGAAGACUGCGGGUUCGAGUCCCGUACGGAACG [U3A U7C] gave a yeast fitness of 0.839.
Work on GUUCCGUUGGCGUAAUAGUAACGCGUCUUCCUCAUAAGGAGAAGACUGCGGGUUCGAGUCCCGUACGGAACG [G17A C29U C34A] yielded a yeast fitness of at most 0.5.
